A selection: hits, their analogues and other compounds. The true share with any hit is near 1.8%.
M4 ag: agonists of human muscarinic M4 receptor (CHRM4). P08173. CHO-K1 hM4/Gqi5, Fluo-8 calcium fluorescence; vehicle 0%, full acetylcholine response 100%. activation, % at 3 µM. hit rate 0.14% among 360,000. AID 624127;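 active = activation above the run mean over all test wells plus 3 SD, cut at about 32% in these data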;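 note: peak over basal fluorescence ratio per well then scaled between controls; 0% = DMSO wells and 100% = acetylcholine at EC100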
Target sequence (P08173 whole entry, looked up): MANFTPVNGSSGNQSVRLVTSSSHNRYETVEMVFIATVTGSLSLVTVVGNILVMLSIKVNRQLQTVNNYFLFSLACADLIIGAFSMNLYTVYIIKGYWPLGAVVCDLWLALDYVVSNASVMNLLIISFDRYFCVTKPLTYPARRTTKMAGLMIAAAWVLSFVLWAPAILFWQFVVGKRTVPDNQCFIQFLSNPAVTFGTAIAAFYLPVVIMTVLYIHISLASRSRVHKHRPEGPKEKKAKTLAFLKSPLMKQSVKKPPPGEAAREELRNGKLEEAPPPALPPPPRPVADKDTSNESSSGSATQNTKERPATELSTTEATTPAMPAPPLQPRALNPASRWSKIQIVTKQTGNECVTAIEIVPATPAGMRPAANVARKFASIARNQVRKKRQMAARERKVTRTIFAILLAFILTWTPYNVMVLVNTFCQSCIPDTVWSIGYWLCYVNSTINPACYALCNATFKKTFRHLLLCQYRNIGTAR
CHRM5 PAM: potentiates acetylcholine response at human M5 receptor. activation, % at 3 µM. hit rate 0.3% among 360,000. AID 624038. CHO-K1 hM5, Fluo-8 calcium, ACh EC20 PAM; 0% = ACh EC20, 100% = ACh EC100;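 active = activation above the run cutoff, the mean activation of all test compounds plus 3 SD, cut at about 18% in these data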
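system = human M5 receptor in CHO-K1 cells | reagent = EC20 acetylcholine as agonist stimulus | compound dosing = single-point, 3 µM nominal | incubation = Fluo-8 loading 80 min at 37 °C plus 30 min room temperature | detection = Fluo-8 calcium dye fluorescence, kinetic read | benchmarks = low control EC20 acetylcholine (0%), high control EC100 acetylcholine (100%)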
CHRM4 PAM: potentiates acetylcholine response at human M4 receptor; CHO-K1 hM4/Gqi5, Fluo-8 calcium fluorescence, ACh EC20; 0% = ACh EC20, 100% = maximal ACh; activation, % at 3 µM; hit rate 0.4% among 360,000;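 active = activation above its plate's cutoff, the mean activation of sample wells plus 3 SD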
CHRM5 antagonist: antagonists of human muscarinic M5 receptor (CHRM5). P08912. CHO-hM5 cells, Fluo-8 calcium fluorescence, ACh EC80. inhibition, % at 3 µM. hit rate 0.59% among 360,000. AID 624040;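 active = inhibition above a per-plate cutoff, the mean of that plate's test compounds plus 3 SD, cut at about 27% in these data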;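 note: 0% = acetylcholine EC80 with DMSO and 100% = DMSO without agonist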
M5 ag: CHRM5 agonism in calcium assay | P08912 | CHO-K1 hM5 cells, Fluo-8 calcium fluorescence; 0% DMSO wells, 100% maximal acetylcholine response | activation, % at 3 µM | hit rate 0.19% among 360,000 | AID 624037;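 active = activation above the run's mean over test compounds plus 3 SD, cut at about 23% in these data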;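 note: signal is peak over basal fluorescence ratio across the kinetic read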
M4 antag: antagonists of human muscarinic M4 receptor (CHRM4). P08173. CHO-hM4 cells, ACh EC80, Fluo-8 calcium fluorescence. inhibition, % at 3 µM. hit rate 0.73% among 360,000;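 active = inhibition above its plate's cutoff, the mean inhibition of sample wells plus 3 SD, cut at about 27% in these data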;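 note: 0% = acetylcholine EC80 with DMSO and 100% = DMSO without agonist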
Starred values were filed as active, the others as inactive.

SMILES | M4 ag | CHRM5 PAM | CHRM4 PAM | CHRM5 antagonist | M5 ag | M4 antag
CC1=C(C)CS(=O)N(S(=O)(=O)c2ccccc2)C1 (stereo not given) | 7 | -1 | -7 | 11 | 18 | 18
Cc1cnc(NC(=O)c2ccncc2)s1 | 0 | 9 | 2 | 1 | -3 | -3
COc1ccccc1-c1noc(CCC(=O)Nc2cc(C(F)(F)F)ccc2Cl)n1 | 2 | 19* | 24 | 2 | 0 | 31*
CCC(c1nnnn1C(C)(C)C)N1CCN(C/C=C/c2ccccc2)CC1 (stereo not given) | 3 | -2 | 5 | 5 | -7 | -13
Cc1cc(C)n(-c2ccc([N+](=O)[O-])cc2)n1 | 0 | 2 | 1 | -10 | -8 | -25
O=C(CN1C(=O)NC2(CCc3ccccc32)C1=O)Nc1ccc(Cl)cc1F (stereo not given) | 2 | -1 | 4 | 2 | 1 | -2
c1ccc(CNc2c(C3CCNCC3)nc3scc(-c4ccccc4)n23)cc1 | 1 | -5 | 4 | -1 | -1 | -3
CC(=O)NC(Cc1ccc(F)cc1)C(=O)NC1CCN(C(=O)Nc2ccccc2C)CC1 (stereo not given) | 1 | -2 | 4 | -11 | -4 | -13
Cc1ccc(S(=O)(=O)N2CCN(C(=O)C3CCN(c4ncnc5sc(C)c(C)c45)CC3)CC2)c(C)c1 | 3 | 5 | 26* | 0 | 3 | -4
COc1ccc(S(=O)(=O)/N=C2/C=CC(=O)C(C)=C2C)cc1 | 1 | 1 | 5 | 2 | 0 | 2
C=C(C)C(=O)OCC(O)COc1ccc(C(C)(C)c2ccc(OCC(O)COC(=O)C(=C)C)cc2)cc1 (stereo not given) | 26 | -17 | -14 | 27* | 12 | 32*
COc1cc(C(=O)NNC(=S)NC(=O)c2ccc(Cl)cc2)cc(OC)c1OC | 44* | -14 | -9 | 8 | 33* | 5
c1ccc(CNc2ncnc3c2cnn3Cc2ccccc2)cc1 | 24 | -10 | -6 | 8 | 28* | 3
COc1cc2c(-c3ccc4cc[nH]c4c3)c(-c3ccc(C#N)cc3)oc(=O)c2cc1OC | 0 | 3 | -4 | 6 | -2 | 8
OCCCNc1ncnc2c1[nH]c1ccccc12 | 0 | 0 | -2 | 9 | -1 | 0
Cc1ccc2nc(-c3cccc(-c4cccc(Cl)c4)c3)c(NCc3ccccc3)n2c1 | 7 | -32 | -10 | 28* | -3 | 28*
CCOC(=O)C1(CCOc2ccccc2)CCN(Cc2ccc(OC)c(O)c2)CC1 | 7 | -30 | -10 | 9 | -24 | -7
Cc1ccc(-c2cc(C(=O)Nc3cnn(C(C)C)c3)no2)cc1 | 7 | -14 | -4 | -2 | 26* | 5
Cc1cccc(C)c1N1CCN(C(c2cc3ccccc3o2)c2nnnn2C(C)(C)C)CC1 (stereo not given) | 5 | 0 | -4 | 20 | 3 | 26*
Cc1ccccc1S(=O)(=O)NC(=O)C1(C)CCN1C(=O)CC1CCCC1 (stereo not given) | 1 | -1 | 6 | 3 | 1 | -7
CC(=O)c1c(C)[nH]c(C(=O)NCCc2c[nH]c3ccccc23)c1C | 7 | -9 | -6 | 18 | 0 | 5
CNC(C)C(=O)NC(C(=O)N1CCCC1C(=O)Nc1ccc2[nH]ccc2c1)C(C)C (stereo not given) | 1 | 5 | 5 | -4 | -1 | -11
CCOC(=O)N1CCN(c2ncc(C(F)(F)F)cc2Cl)CC1 | 1 | -4 | 23* | -8 | -5 | -6
Cc1ccccc1OCCn1cnc2c(N)ncnc21 | 5 | -3 | 16* | 4 | 3 | 2
O=C(/C=C/c1c(F)cccc1Cl)c1ccc(O)cc1 | -1 | -7 | -15 | 11 | -5 | 39*
